# Legend:
# mantle cell lymphoma = details: refractory or relapsed MCL patients; cited from earlier work
# [1] = system: Granta 519 and Z138 cell lines; experiment: MAP kinase pathway; type: cell-based, human; details: 24 hrs
# HeLa cells = experiment: TNF-α induced p65 NF-kB phosphorylation western blot; type: cell-based, human; details: 5ng/ml TNF-α for 5 min after treatment
# Outline: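 Positive-control system: HeLa cells were pretreated with test compound, then stimulated with 5ng/ml TNF-α for 5 min. Phospho-p65 NF-kB was assessed by western blot of whole-cell extracts.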
structure (smiles),measurement,setting,value
C=CC(=O)N1CCC[C@@H](n2nc(-c3ccc(Oc4ccccc4)cc3)c3c(N)ncnc32)C1 [Ibrutinib],patients with complete remission,mantle cell lymphoma,approximately 21%
N#CC(=C(/N)Sc1ccccc1N)/C(C#N)=C(/N)Sc1ccccc1N [U0126],phosphorylation status of MEK or ERK kinases,[1],potently inhibited
Nc1ccc2ncnc(NCCc3ccc(Oc4ccccc4)cc3)c2c1 [QNZ],phosphorylation status of p65,HeLa cells,strong inhibition

# Source: PMC4703501 (Leukemia, 2015)
